NR2E3 ag-1: NR2E3 (human) agonism | Q9Y5X4 | 320,000 tested, 0.12% active | GST-NR2E3/biotin-RetCOR TR-FRET, 1536-well | inhibition of corepressor binding, % at 4.78 µM;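 active = percent inhibition above the cutoff of mean plus 3 SD of all tested compounds, set per screening campaign, cut at about 20% in these data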;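 note: 0% = DMSO wells and 100% = biotin wells as full block of FRET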
Target sequence (Q9Y5X4 whole entry, looked up): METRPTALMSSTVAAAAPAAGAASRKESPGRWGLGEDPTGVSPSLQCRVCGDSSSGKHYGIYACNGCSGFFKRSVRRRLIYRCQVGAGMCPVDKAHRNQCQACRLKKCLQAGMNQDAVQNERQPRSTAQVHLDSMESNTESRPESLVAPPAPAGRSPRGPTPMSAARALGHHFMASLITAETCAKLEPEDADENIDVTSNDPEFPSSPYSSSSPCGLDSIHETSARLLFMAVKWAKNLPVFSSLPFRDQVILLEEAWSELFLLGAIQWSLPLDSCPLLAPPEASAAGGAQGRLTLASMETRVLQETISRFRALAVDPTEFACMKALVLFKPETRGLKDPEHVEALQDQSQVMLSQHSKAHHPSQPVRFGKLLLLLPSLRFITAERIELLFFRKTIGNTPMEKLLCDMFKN
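Test system: GST-NR2E3 and biotin-RetCOR proteins | Quantity: 1.35 nM GST-tagged NR2E3 final | Medium: Tris pH 7.5 | Also added: 7 nM biotin-RetCOR | Dosing: Compound at 4.8 µM, single dose | Timing: 5 h at 4 °C | Detection: Time-resolved FRET | Read-out basis: Percent inhibition | Benchmarks: Biotin wells as high control, 0.6% DMSO wells as low control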
697 NFkB inh: lowers PMA/ionomycin-induced NF-kB signal in 697 B cells; 697 B-cell NF-kB luciferase reporter, 16 h; inhibition, % at 4 µM; 330,000 tested, 0.33% active; in the data active = inhibition above about 35%
MPTP block: blocks calcium-induced mitochondrial swelling; AID 602449; inhibition, % at 10 µM; isolated mouse mitochondria, Ca2+ swelling absorbance, 30 min; 360,000 tested, 1.4% active;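 active = inhibition of 50% or more, scaled per plate between neutral and stimulator controls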;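 note: 0% = DMSO wells given calcium and 100% = 1 mM EGTA wells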
aDG glyco act: alpha-DG glycosylation activation. activation, % at 10 µM. Pro5-aDG cells, alpha-DG glycosylation AlphaScreen (IIH6); 0% Pro5, 100% B10-LARGE cell signal. 360,000 tested, 0.22% active. AID 624168;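 active = activation of at least 8% versus controls, or a plate z-score of at least 8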;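 note: Pro5 are CHO cells carrying HIG-tagged alpha-DG that lacks glycosylation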
NR2E3 ag-2: agonists of human NR2E3 nuclear receptor | Q9Y5X4 | CHO-S Gal4-NCOR/VP16-NR2E3 two-hybrid, luciferase | inhibition of corepressor binding, % at 3.98 µM | 360,000 tested, 0.35% active;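 active = inhibition above the mean of all tested compounds plus 3 SD, cut at about 70% in these data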;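 note: 0% = DMSO with NR2E3 transfected cells and 100% = cells lacking NR2E3 construct; higher means lower luciferase signal from less NR2E3 corepressor binding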
Jurkat NFkB inh: inhibitors of the PMA/ionomycin-induced NF-kB reporter in Jurkat cells; 330,000 tested, 0.53% active; inhibition, % at 4 µM; PMA/ionomycin-induced NF-kB luciferase reporter, luminescence; in the data active = inhibition above about 50%
MPTP counter: Rhodamine 123 counter-screen of mitochondrial pore hits | shares compounds with MPTP block | isolated mitochondria, membrane potential, Rhodamine 123 fluorescence | inhibition, % at 10 µM | 5,000 tested, 78% active; in the data active = inhibition above about 22%;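 note: 0% = DMSO vehicle and 100% = positive control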
MPTP swell DR: dose response confirmation of mitochondrial permeability transition pore inhibitors | shares compounds with MPTP block | AID 651561 | IC50, µM | isolated mitochondria swelling, absorbance | 780 tested, 58% active; in the data active = IC50 below about 20 µM
MPTP cs DR: counter-screen for mitochondrial permeability transition pore inhibitors, dose response; shares compounds with MPTP block; isolated mitochondria counterscreen, fluorescence read-out; IC50, µM; 780 tested, 49% active; in the data active = IC50 below about 80 µM
* = called active by the depositor; i = inactive; nt = no result shown. In the library only some 2.4% were active in any assay of this set; here they are far more common.

SMILES | NR2E3 ag-1 | 697 NFkB inh | MPTP block | aDG glyco act | NR2E3 ag-2 | Jurkat NFkB inh | MPTP counter | others
CCOc1ccc(C(=O)NNC(=O)CN2C(=O)C3CC=CCC3C2=O)cc1OC (stereo unspecified) | nt | 4 | -3 | 0 | -13 | -7 | nt
Cc1nnc(SCC(=O)NCc2ccc(F)cc2)[nH]c1=O | 0 | -14 | -1 | 0 | 1 | 4 | nt
C[C@]1(CC/C(=C/CO)CO)[C@H](C=O)CC[C@@]23COC(=O)C2=CCC[C@@H]31 | nt | nt | 2 | 0 | 5 | nt | nt
O=C(Nc1cccc(Cl)c1)C1C2C=CC3(O2)C1C(=O)N(CCCN1CCCCC1)C3C(=O)NC1CCCCC1 (stereo unspecified) | 3 | -6 | 1 | 0 | -11 | -5 | nt
Cc1ccc(/C=C\c2nccc3c2[nH]c2ccccc23)cc1 | 1 | -23 | 75* | 1 | -80 | -51 | 61*
CCOC(=O)CC(=O)COc1nc2cc3c(nc2o1)CCCC3 | -2 | -12 | 0 | 0 | -53 | -28 | nt
COC(=O)c1scc(C)c1NC(=O)c1ccc(Cl)cc1 | 0 | 2 | 0 | 0 | -6 | -12 | nt
COc1cc(/C=C2\C(=O)N(c3ccccc3)N=C2C)ccc1Oc1ccc([N+](=O)[O-])cc1[N+](=O)[O-] | 8 | nt | 88* | 0 | 9 | nt | 61*
CC1CCCCN1C(=O)COC(=O)C1CCN(S(=O)(=O)c2c(Cl)cccc2Cl)CC1 (stereo unspecified) | 1 | 2 | 2 | 0 | -1 | -11 | nt
Cc1ccc(C)c2c1[nH]c1ccc([N+](=O)[O-])cc12 | 1 | 17 | 81* | 0 | -7 | 1 | 82*
COc1ccc(C(=O)N2CCN(C)C(=O)[C@@H]2C)cc1OC1CCN(C(C)=O)CC1 | 3 | 5 | 0 | 0 | -30 | 0 | nt
Cc1ccnc(Sc2ccc([N+](=O)[O-])cn2)n1 | 2 | -39 | 0 | 0 | -8 | -32 | nt
Cc1ccccc1CN1CCN(CC(=O)NCCCN2CCN(c3ccc(F)cc3)CC2)C1=O | 4 | -7 | 56* | 0 | 15 | 10 | 18
COC(=O)c1cc(C(=O)c2ccccc2)n2c(=O)/c(=C\N(C)C)sc12 | -2 | 32 | nt | nt | nt | 10 | nt
O=C(Nc1nnc(-c2ccccc2)o1)c1nc2ccccc2s1 | 2 | -1 | 63* | 0 | 9 | 9 | 3 | MPTP swell DR=8.4*;MPTP cs DR=78*
CCC(C)NC(=O)c1cn(CC)c2cc(N3CCN(C(=O)c4ccco4)CC3)c(F)cc2c1=O (stereo unspecified) | 1 | 5 | -1 | 0 | 11 | -36 | nt
COc1cccc(NC(=O)Nc2ccc(C)c(Cl)c2)c1 | 0 | -54 | 80* | 1 | -52 | -88 | 90*
Fc1ccc(NC(=S)Nc2cccc3ccccc23)cc1F | -1 | -37 | 81* | 0 | -12 | 5 | 98*
CCOC(=O)c1cc(NC(=O)Nc2ccc(Br)cc2)c(C)nc1C | 1 | 10 | 74* | 0 | -15 | 9 | 70*
O=C(COc1ccc(Br)cc1)Nc1ccncc1 | 1 | -1 | 55* | 0 | 9 | 15 | 58*
CSc1cccc(NC(=S)N2CCC(c3ccccc3)C2)c1 (stereo unspecified) | 1 | -34 | 3 | 0 | -55 | -29 | nt
O=C(NC(NC(=S)Nc1ccccc1C(=O)O)C(Cl)(Cl)Cl)c1cccc([N+](=O)[O-])c1 (stereo unspecified) | 5 | -10 | 6 | 0 | -1 | -1 | nt
COC(=O)c1ccc(NC(=S)NC2CCCCC2C)cc1 (stereo unspecified) | 0 | -2 | 98* | 0 | -14 | -8 | 94*
O=[N+]([O-])c1ccc(O)c(-c2nc(-c3ccccc3)c(-c3cccs3)[nH]2)c1 | 1 | -8 | 91* | 0 | -23 | 12 | 86*
COC(=O)C[C@H]1c2ccccc2S(=O)(=O)N1C(C)C | 0 | 24 | -1 | 0 | -18 | 5 | nt
SMILES | NR2E3 ag-1 | 697 NFkB inh | MPTP block | aDG glyco act | NR2E3 ag-2 | Jurkat NFkB inh | MPTP counter | others
NC(=S)NNC(=O)Nc1ccc(Cl)c(Cl)c1 | -2 | 8 | 72* | 0 | -18 | -1 | 70*
Cn1c(C(=O)N2CCN(c3ccc(Cl)cc3)CC2)cc2c(=O)[nH]c3ccccc3c21 | 2 | -16 | 1 | 1 | -9 | 4 | nt
COc1ccc(C(O)c2nc(-c3ccccc3C)cs2)cc1 (stereo unspecified) | nt | nt | 1 | 0 | -5 | nt | nt
COc1ccc(C(=O)c2sc(Nc3ccccc3)c(C(=O)Nc3ccc(OC)c(OC)c3)c2N)cc1 | 3 | -28 | 0 | 0 | -47 | -5 | nt
COc1ccc(-n2c(SCCNCCO)nc3sc4c(c3c2=O)CCCC4)cc1 | 1 | 5 | 76* | 0 | -16 | 3 | -20 | MPTP swell DR=8.3*;MPTP cs DR=>80
CN(C)c1cccc(CNC(=O)c2csc([C@@H]3C[C@H](O)[C@@H](CO)O3)n2)c1 | nt | nt | 0 | 0 | -3 | nt | nt
CCCCc1c(C)c(C#N)c2[nH]c3ccccc3n2c1=O | 5 | -8 | 83* | 0 | -6 | 10 | 96*
CCOC(=O)C1=NN(C(=O)Cc2ccccc2)C(O)(C(C)(C)C)C1 (stereo unspecified) | 3 | nt | 2 | 0 | -18 | nt | nt
Cc1ccccc1CS(=O)(=O)c1nnc([C@H](CC(C)C)NC(=O)OC(C)(C)C)o1 | 3 | -34 | 75* | 0 | -7 | 30 | -3
Cn1c(=O)n(C)c2cc(S(=O)(=O)Nc3ccccc3)ccc21 | 3 | 1 | 0 | 0 | 19 | -4 | nt
Cc1ccc(C)c(S(=O)(=O)C(C#N)c2nc3ccccc3nc2N2CCCC2)c1 (stereo unspecified) | 0 | -4 | -2 | 0 | -8 | -12 | nt
O=C(C1CCC(CNS(=O)(=O)c2ccccc2)CC1)N1CCOCC1 (stereo unspecified) | 1 | 3 | 0 | 0 | -30 | 7 | nt
Cc1ccc(-c2nn3c(C)nnc3c3ccccc23)cc1S(=O)(=O)NCCO | 3 | 18 | -2 | 0 | -9 | -5 | nt
S=C(NCc1ccc(Cl)cc1)Nc1ccccc1 | 2 | -3 | 65* | 0 | -23 | 5 | 93*
O=[N+]([O-])c1ccc(O)c(Nc2ncnc3ccc(Br)cc23)c1 | 1 | 5 | 102* | 0 | -22 | 0 | 85*
O=C(NNC(=S)Nc1ccc(Cl)cc1)c1ccccc1OC(F)F | -3 | 0 | 73* | 0 | -15 | -4 | 86*
